MEKK2 WT-MEK5: raises or lowers MEK5 binding to wildtype human MEKK2 PB1 domain; hit rate 1.1% among 290,000; binding response (% of control), % at 10 µM; bead flow cytometry, Alexa488-MEK5 binding to MEKK2 WT; actives lie on both sides; Q9Y2U5; in the data active = binding response below about 67% or above about 130%
Apaf-1 inh: human Apaf-1 inhibition | reconstituted apoptosome caspase-3 activity, DEVD-Rh110 fluorescence | hit rate 0.71% among 330,000 | AID 489030 | inhibition, % at 20 µM; active = inhibition of at least 40% at 20 µM;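 also: plate controls were DMSO wells for no effect and DEVD-CHO caspase inhibitor wells for full effect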
Target sequence (O14727 whole entry, looked up): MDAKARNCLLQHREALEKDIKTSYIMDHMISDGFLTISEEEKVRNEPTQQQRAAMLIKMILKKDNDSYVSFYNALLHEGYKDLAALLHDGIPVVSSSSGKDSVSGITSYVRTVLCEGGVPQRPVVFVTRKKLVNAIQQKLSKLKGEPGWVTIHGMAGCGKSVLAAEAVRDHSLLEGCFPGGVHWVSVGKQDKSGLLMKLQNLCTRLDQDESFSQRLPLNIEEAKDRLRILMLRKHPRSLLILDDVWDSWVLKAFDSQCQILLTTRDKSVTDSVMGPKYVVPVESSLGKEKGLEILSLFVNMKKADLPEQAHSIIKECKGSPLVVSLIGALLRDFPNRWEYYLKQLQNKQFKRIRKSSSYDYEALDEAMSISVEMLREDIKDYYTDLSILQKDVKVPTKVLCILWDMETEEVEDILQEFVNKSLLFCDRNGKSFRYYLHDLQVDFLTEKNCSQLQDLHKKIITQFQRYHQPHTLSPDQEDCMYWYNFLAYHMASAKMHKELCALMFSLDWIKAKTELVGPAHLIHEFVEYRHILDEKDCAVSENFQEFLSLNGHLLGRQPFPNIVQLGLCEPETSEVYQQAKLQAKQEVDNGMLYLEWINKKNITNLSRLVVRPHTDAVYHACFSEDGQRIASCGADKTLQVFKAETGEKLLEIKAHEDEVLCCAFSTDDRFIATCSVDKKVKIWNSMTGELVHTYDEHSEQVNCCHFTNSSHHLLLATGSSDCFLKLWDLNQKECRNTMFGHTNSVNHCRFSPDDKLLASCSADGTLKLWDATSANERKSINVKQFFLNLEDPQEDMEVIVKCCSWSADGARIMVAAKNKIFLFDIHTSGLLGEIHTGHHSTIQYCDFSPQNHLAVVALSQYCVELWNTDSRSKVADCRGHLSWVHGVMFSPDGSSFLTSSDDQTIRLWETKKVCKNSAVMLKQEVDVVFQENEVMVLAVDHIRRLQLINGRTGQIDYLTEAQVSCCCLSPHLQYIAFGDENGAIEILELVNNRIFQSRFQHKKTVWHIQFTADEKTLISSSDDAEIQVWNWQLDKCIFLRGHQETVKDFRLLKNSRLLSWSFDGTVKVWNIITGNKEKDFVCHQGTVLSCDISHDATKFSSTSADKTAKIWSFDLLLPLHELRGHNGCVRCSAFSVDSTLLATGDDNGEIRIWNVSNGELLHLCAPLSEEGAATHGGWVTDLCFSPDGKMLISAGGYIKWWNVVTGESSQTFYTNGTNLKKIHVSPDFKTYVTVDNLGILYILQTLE
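Material: biochemical Apaf-1 apoptosome reconstitution. Medium: Hepes buffer, pH 7.5. Also added: cytochrome c activation, bis-DEVD rhodamine 110 substrate. Timing: 30 min compound preincubation, 50 min activation, room temperature. Measured by: rhodamine 110 fluorescence at Ex 480/Em 540 nm.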
MEKK3 PB1 HTS: MEKK3-MEK5 PB1 interaction, increase or decrease; Q99759; bead-based flow cytometry, Alexa488-MEK5 binding to MEKK3; actives lie on both sides; 0 = blocked by unlabeled MEK5, 100 = vehicle; binding response (% of control), % at 10 µM; hit rate 1.4% among 290,000; AID 1529;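 active = binding response more than 3 SD above or below the average of its plate-row segment, actives on both sides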;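 also: Alexa488 bead fluorescence after subtracting the streptavidin-only scavenger bead signal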
UBC13 inh: inhibitors of human UBC13 polyubiquitin chain formation; inhibition, % at 20 µM; TR-FRET; hit rate 0.47% among 330,000; P61088; in the data active = inhibition above about 45%, passing the limit was not always enough
MEKK2 mut-MEK5: signal of MEK5 binding to mutant human MEKK2 PB1 domain; percent response, % at 10 µM; hit rate 0.35% among 290,000; bead flow cytometry, Alexa488-MEK5 binding to MEKK2 mutant; in the data active = percent response above about 24%, passing the limit was not always enough
MEKK2wt confirm: raises or lowers MEK5 binding to wildtype human MEKK2, retest | shares compounds with MEKK3 PB1 HTS | bead flow cytometry, Alexa488-MEK5 binding to MEKK2 WT; actives lie on both sides | binding response (% of control), % at 10 µM | hit rate 2.4% among 5,900; in the data active = binding response below about 16% or above about 210%; inactive = in between
MEKK2mut confirm: signal of MEK5 binding to mutant human MEKK2, retest | shares compounds with MEKK3 PB1 HTS | bead flow cytometry, Alexa488-MEK5 binding to MEKK2 mutant | percent response, % at 10 µM | hit rate 2% among 5,900 | AID 1893; in the data active = percent response mostly above about 71%, no sharp cut-off; inactive = mostly below about 38%;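 also: higher means compound restores mutant binding toward wildtype level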
MEKK3-MEK5 inh: confirmation of inhibitors of MEK5 binding to human MEKK3 | shares compounds with MEKK3 PB1 HTS | bead flow cytometry, Alexa488-MEK5 binding to MEKK3; active compounds read low | binding response (% of control), % at 10 µM | hit rate 1.8% among 5,900 | AID 1894;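 active = binding response below 72% of control, or above a set upper limit, though filed actives all read lower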;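 also: 100% = DMSO only wells and 0% = binding blocked by excess unlabeled MEK5; lower values mean stronger disruption of MEK5 binding to MEKK3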
* marks the source's active call; other numbers are inactive results; u = inconclusive; x = no result given; [ ] = dose if it differs, or a comment. Most compounds without a hit are left out; they make up all but 2.9% or so of the library.

SMILES	MEKK2 WT-MEK5	Apaf-1 inh	MEKK3 PB1 HTS	UBC13 inh	MEKK2 mut-MEK5	MEKK2wt confirm	MEKK2mut confirm	MEKK3-MEK5 inh
O=C(CSCC(=O)N1CCOCC1)Nc1nc(-c2ccccc2)cs1	118.0	-11.7	131.0*	-4.6	22.0	96.0	-1.0	98.0
O=C(Cc1ccccc1Cl)N/N=C/c1cccnc1	100.0	5.6	99.0	1.5	1.0	x	x	x
NC(N)=NS(=O)(=O)c1ccc(NC(=S)NC(=O)c2ccc3c(c2)OCO3)cc1	99.0	-4.5	104.0	4.7	2.0	x	x	x
O=C(O)c1cccc(N/N=C/c2sc(N3CCOCC3)nc2-c2ccccc2)c1	97.0	-7.9	102.0	-0.3	0.0	x	x	x
CC(C)N1CCc2c(sc(NC(=O)CCS(=O)(=O)c3ccccc3)c2C#N)C1	109.0	8.4	106.0	-5.3	8.0	x	x	x
CCc1cccc(C)c1NC(=O)CN(C)Cc1ccccc1F	96.0	9.6	98.0	-4.8	-2.0	x	x	x
Cc1ccc(CSCCNS(C)(=O)=O)cc1	91.0	-0.5	58.0*[inhibitor]	-0.9	-4.0	100.0	2.0	101.0
O=Cc1cccn1Cc1ccccc1[N+](=O)[O-]	101.0	-8.8	98.0	-8.8	-1.0	x	x	x
CCOc1ccccc1C(=O)Nc1ccc(S(=O)(=O)N2CCOCC2)cc1	107.0	7.3	108.0	11.1	11.0	x	x	x
CCOC(=O)NN1C(=O)c2ccccc2NC1c1ccccc1 (stereo not given)	105.0	-0.1	149.0*	28.4	1.0	119.0	15.0	107.0
CCC(C)NCCOc1cccc(Br)c1 (stereo not given)	100.0	2.5	157.0*	-3.0	-1.0	103.0	2.0	101.0
Cc1ccc(SCC(=O)NCC2CCCO2)cc1 (stereo not given)	94.0	-11.2	96.0	1.6	-10.0	x	x	x
COc1cc(/C=C2\SC(=S)N(CC(=O)Nc3ccccn3)C2=O)cc(OC)c1OC	85.0	-9.9	99.0	0.8	2.0	x	x	x
O=C(CCS(=O)(=O)c1cccs1)Nc1ccc(C(=O)NC2CCN(Cc3ccccc3)CC2)cc1	135.0	-18.5	101.0	9.5	18.0	x	x	x
Cc1cc(N/N=C2/CCCc3ccccc32)nc2ccccc12	160.0*	6.4	108.0	0.5	28.0	154.0	28.0	109.0
Cc1ccc(S(=O)(=O)NCCc2cn3nc(C)c(C)nc3n2)cc1C	96.0	-12.0	100.0	14.3	-2.0	x	x	x
S=c1nc(-c2ccccc2Br)[nH][nH]1	-2.0*[inhibitor]	-3.1	1.0*[inhibitor]	6.2	-3.0	97.0	-3.0	94.0
O=C(CCn1c(=O)sc2ccccc21)Nc1nccs1	105.0	5.2	104.0	10.5	1.0	x	x	x
CCOC(=O)c1c(C)[nH]c(=S)c(C#N)c1-c1ccc(OC)cc1	108.0	9.5	122.0*	u	5.0	98.0	0.0	101.0
CC1=NN(c2ccccc2)C(=O)C1N=Nc1cccc(O)c1 (stereo not given)	93.0	2.4	94.0	-40.3	-1.0	x	x	x
Oc1ccc(C[C@H]2CNCCN2CCC23CC4CC(CC(C4)C2)C3)cc1	x	24.2	x	38.2	x	x	x	x
CC(=O)N=c1c(C#N)cc2c(=O)n3ccccc3nc2n1Cc1ccccc1	105.0	7.9	135.0*	-3.8	1.0	114.0	14.0	91.0
O=C(COc1ccc(C(=O)Nc2ccc(Cl)cc2)cc1)NCc1ccccc1	109.0	5.0	155.0*	-3.3	1.0	98.0	3.0	102.0
CCn1c(SCC(=O)N(C)CC(=O)Nc2ccc(OC)cc2)nnc1-c1ccco1	x	5.7	x	-0.2	x	x	x	x
CCC(=O)N1c2ccccc2NC2=C(C(=O)CC(C)(C)C2)C1c1ccc(O)c(OC)c1 (stereo not given)	102.0	5.0	100.0	-5.7	1.0	x	x	x
Brc1ccc(Nc2ncnc3[nH]ncc23)cc1	68.0	9.7	73.0*[inhibitor]	16.9	-30.0	101.0	2.0	101.0
CC1CCN(CC(=O)Nc2ccc(N3CCCCCC3)cc2)CC1	124.0	33.6	99.0	4.9	6.0	x	x	x

Screening data as filed in PubChem.
